The target of one series is T1, Thymidine phosphorylase (Homo sapiens, UniProt P19971).
T1 sequence (P19971 whole entry): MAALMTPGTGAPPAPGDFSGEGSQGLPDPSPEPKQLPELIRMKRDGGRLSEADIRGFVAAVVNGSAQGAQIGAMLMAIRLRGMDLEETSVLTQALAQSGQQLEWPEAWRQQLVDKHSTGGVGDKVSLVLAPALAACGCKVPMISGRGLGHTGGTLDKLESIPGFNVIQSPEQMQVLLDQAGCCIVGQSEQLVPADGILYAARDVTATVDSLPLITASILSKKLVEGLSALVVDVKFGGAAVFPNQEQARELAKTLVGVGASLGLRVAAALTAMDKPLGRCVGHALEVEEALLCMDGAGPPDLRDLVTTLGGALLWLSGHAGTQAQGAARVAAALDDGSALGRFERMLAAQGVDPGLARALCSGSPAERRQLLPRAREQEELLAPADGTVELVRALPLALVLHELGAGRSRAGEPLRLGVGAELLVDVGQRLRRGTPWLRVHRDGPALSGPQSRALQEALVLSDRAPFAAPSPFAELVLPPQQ
Briefly: Inhibition of recombinant human thymidine phosphorylase expressed in Escherichia coli Rosetta (DE3) cells using thymidine as substrate after 1 min by UV/visible spectrophotometry.

For series [1], the system named is U-87 MG. Kind of series: Induction of apoptosis in human U87MG cells xenografted in BALB/c nude mouse assessed as caspase-3 levels at 50 mg/kg, ip after 14 days by immunohistochemistry. The format is functional, organism-based. As to conditions: U-87MG ATCC. Summed up: (§1)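 Male BALB/c nude mice implanted subcutaneously with 5 x 10⁵ U-87 MG cells in the right flank. Treated IP at 50 mg/kg/day for 14 days, with saline controls, starting once tumors reached about 50 mm³. Tumors fixed in formaldehyde and cut at 3 µm. Citrate pH 6 antigen retrieval.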
A general note: A xenograft is tissue or cells of one species grown in another, often human tumour cells in immunodeficient mice.

The test system of series [2] is U-87 MG. Kind of series: In-vivo inhibition of cell proliferation in human U87MG cells xenografted in BALB/c nude mouse at 50 mg/kg, ip after 14 days by Ki-67b-staining based assay. The class given is functional, organism-based. As to conditions: U-87MG ATCC. Summed up:
as §1

Series [3] has as its system U-87 MG. Briefly: Antitumor activity against human U87MG cells xenografted in BALB/c nude mouse assessed as tumor growth inhibition 50 mg/kg/day, ip administered for 14 days. The format is functional, organism-based. As to conditions: U-87MG ATCC. The essentials: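 5 x 10⁵ U-87 MG cells implanted subcutaneously in right flank of male BALB/c nude mice; at about 50 mm³, randomized to saline or ip 50 mg/kg/day, with temozolomide 50 mg/kg/day in the combination arm, for 14 days. Relative tumor volume = volume on day / day 0; TGI on day 14 = [1 − RTV treated/RTV control] x 100. Two-way ANOVA with Bonferroni.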

Series [4] relates to U-87 MG. Kind of series: Anti-angiogenic activity in tumor of human U87MG cells xenografted in nude BALB/c mouse assessed as reduction in number of blood vessels at 50 mg/kg, ip administered for 14 days by hematoxylin and eosin-staining based light microscopy. The format is functional, organism-based. As to conditions: U-87MG ATCC. The essentials: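 U-87 MG flank xenografts (5 x 10⁵ cells) in male nude mice; ip treatment daily from about 50 mm³ for 14 days, with temozolomide at 50 mg/kg/day in the co-treatment arm. Vessel density counted on HE-stained 3 µm sections by hot-spot method, mean of four fields per tumor at x200, avoiding gross haemorrhage. One-way ANOVA/Dunnett.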

Series [5] in a line: Toxicity in nude BALB/c mouse xenografted with human U87MG cells assessed as reduction in body weight at 50 mg/kg, […]. The arrangement: scale not given: the % may be the effect or the level left. The class given is organism-based. As to conditions: in vivo, ip, 120 h.
Series [6] has as its system U-87 MG. Kind of series: Anti-angiogenic activity in tumor of human U87MG cells xenografted in nude BALB/c mouse assessed as reduction in CD31 staining at 50 mg/kg, ip administered for 14 days by immunohistochemistry. The format is functional, organism-based. As to conditions: U-87MG ATCC. The essentials:
(§2)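 Male nude mice bearing subcutaneous right-flank xenografts of 5 x 10⁵ U-87 MG cells; dosing began at about 50 mm³ tumors, ip daily for 14 days. Tumors formalin-fixed, paraffin sections 3 µm; citrate pH 6 antigen retrieval at 95-98 °C; primary antibody overnight at 4 °C, HRP secondary, DAB. Positive area quantified by optical density at x200, 4 images per tumor; mean ± SEM, one-way ANOVA with Dunnett.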

Series [7] has as its system U-87 MG. Briefly: Anti-angiogenic activity in tumor of human U87MG cells xenografted in nude BALB/c mouse assessed as reduction in VEGF staining at 50 mg/kg, ip administered for 14 days by immunohistochemistry. The format is functional, organism-based. As to conditions: U-87MG ATCC. The essentials:
as §2

Activity calls are given as the source filed them. The calls are words filed in the database; no cut-off is given here. A value given as a limit tells only on which side of the number the result lay.

Three compounds from ChEMBL document CHEMBL4422632, “Design of Novel Inhibitors of Human Thymidine Phosphorylase: Synthesis, Enzyme Inhibition, in Vitro Toxicity, and Impact on Human Glioblastoma Cancer” (J Med Chem, 2019) can be followed below.

For orientation: IC50 means the concentration that inhibits the measured activity by half.

Take `CCCN(CCC)Cc1[nH]c(=O)[nH]c(=O)c1I`: on Thymidine phosphorylase, the half-maximal inhibitory concentration (IC50) is over 100 µM.
For the compound `Cn1nnc2c(C(N)=O)ncn2c1=O` [TEMOZOLOMIDE], the result with U-87 MG [1], in the series on U-87 MG [4], with U-87 MG [6] and with U-87 MG [7] was inactive. The inhibition result in the series with U-87 MG [2] was “inactive”. Also, in the series with U-87 MG [3], the TGI result is “Active”. Moreover, the Activity in series [5] is reported as under 20%.
Regarding `O=c1[nH]c(CNCC(O)CO)c(Br)c(=O)[nH]1` (centres undefined), the IC50 on Thymidine phosphorylase is over 100 µM.
